In the RNAGym collection of RNA variant scans (doi:10.1126/science.aae0568):
Variants at the floor of the assay were thinned out.

B1: tRNA (parent)
chain: GUUCCGUUGGCGUAAUGGUAACGCGUCUCCCUCCUAAGGAGAAGACUGCGGGUUCGAGUCCCGUACGGAACG

Variants of: B1
Experiment: yeast fitness relative to wild type (ratio to wild type); higher = fitter; tRNA-Arg(CCU), competitive growth, 37 C, YPD
Outline: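 The tRNA-Arg(CCU) gene variants were made by chemical synthesis with a 3% per-site mutation rate at 69 sites and inserted at the native genomic locus of Saccharomyces cerevisiae. After pooling, the strains were competed in YPD at 37°C for 24 hours in six parallel replicates. Gene amplicons from the start population and each end population were read by 100-nucleotide paired-end sequencing, and Darwinian fitness relative to wild type was taken from genotype frequency changes. Genotypes needed ≥ 100 starting reads, and estimates < 0.5 were set to 0.5.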

| Variant | yeast fitness |
| --- | --- |
| GUUCCGUUGACGUAAUGGUAACGCGUCUCCCUCCUAAGGAGAAGACUGCGGGUUCGAGUCCCGUACGGUACG [G10A A69U] | 0.732 |
| GCACCGUUGGCGUAAUGGUAACGCGCCUCCCUCCUAAGGAGAAGACUGCGGGCUCGAGUCCCGUACGGAACG [U2C U3A U26C U53C] | ≤ 0.5 |
| GUUCCGUUGGAGUAAUGGUAACGCGUCUCCCUCCUAAGGAGAAGACUGCGGGUACGAGUCCCGUACGGAACG [C11A U54A] | 0.602 |
| GAUCCGUUGGCGUAACGGUAACGCGUCUCACUCCUAAGGAGAAGACUGCGGGUUCGAGUCCCGUACCGAACG [U2A U16C C30A G67C] | 0.557 |
| GUUCCGUAGGCGUACUGGUAACGCGACUCCCUACUAAGGAGAAGACUGCGGGUUCGAGUCACGAACGGAACG [U8A A15C U26A C33A C61A U64A] | ≤ 0.5 |
| GUUCGGUUGGCGUAAUGGUAAAGCGUCUCCCUCCUAAGGAGAAGACUGCGGGUUCGAGUCCCGUACGGCACG [C5G C22A A69C] | 0.603 |
| GUUCCGUAGGCGUCAUGGUAACGCGUCUCCAUCCUAAGGACAAGACUGCGGGUUCGAGUCCCUAACGGAACG [U8A A14C C31A G41C G63U U64A] | 0.776 |
| GUUCCGUUGGCGUAAUGGUAACGCGUCUCCGUCCUAAGGAGUAGACUGCGGGUUCGACUCCCGUACGGAACG [C31G A42U G58C] | 0.538 |
| GGUCCGUUGCCGUAAUGGUAACGCGUCUCCCUCCUAAGGAGAAGACUGCGGGUUCGAGUCCCGUACCGAACG [U2G G10C G67C] | ≤ 0.5 |
| GUUCCGUUGCCGUAAUGGUAACGCGUCUCCCUCCUAAGGAGAAGACUGCGGGUGCGAGUCCCGUACGGAACG [G10C U54G] | ≤ 0.5 |
| GUUCCGUUGGCGUAAUGGUAACGGGUCUCCCUCCUAAGCAGAAGGCUGCGGGUAUGAGUCCCGUACGGAACG [C24G G39C A45G U54A C55U] | ≤ 0.5 |
| GUUCCGUUGGCGUUAUGGUAAAGCGUCUCCCUCCUAAGGAGAGGACUGCGGCUUCGAGUCCCGUACGGAACG [A14U C22A A43G G52C] | ≤ 0.5 |
| GUUCCCUUGGCGUAAUGGUAACGCGUCUCCCUCCUAAGGAGAAGACUGCGGGUUUGAGUCCCGUACGGAACG [G6C C55U] | 0.873 |
| GUUCCGUUGGCGUAAUGGUAACGCGUCCCCCUCCUAAGGAAAAGACUGCGGUUUCGAGUCCCGUACGGAACG [U28C G41A G52U] | ≤ 0.5 |
| GUUCCGUUGGCGUAAUGGUAACGCGUCUCCCUCCUAAGGAGAAGACUGCGGCUUCAAGUCCUGUACGGAACG [G52C G56A C62U] | 0.653 |
| GUACCGUUGGCGUAAUGGUAUCGCGUCACCCUCCUAAGGAGCAGACUGCGGGUUCGGGUCCCGUAAGGAACG [U3A A21U U28A A42C A57G C66A] | ≤ 0.5 |
| GUUCUGAUGGCGUAAUGGUAACGCGUCUCCCUCCUAAGGAGAAGACUGCGGGUUCGAGUCCCGUACGGAACG [C5U U7A] | 0.772 |
| GUUCCCUUGGCGCAAUGGUAACGCGUCUCCCUCCUAAGGAGAAGACUGCGGGUUCGAGUCCCGUACGGAACG [G6C U13C] | 0.823 |
| GUUCCGUUGGCGUAAUGGUAACGCGUCUCCCUCCUAAGGAGAAAACUGCCGGUUCGAGUCCCGUACGGAACG [G44A G50C] | 0.623 |

| Variant | yeast fitness |
| --- | --- |
| GUGCCGUUGGAGCAAUGGUAACGCGUCUCCCUACUAAGGAGUAGACUGCGGGUUAGAGUCCCGUACGGAACG [U3G C11A U13C C33A A42U C55A] | ≤ 0.5 |
| GUUUCGUUGGCGUUAUGGUAACGCGUCUCACUCCUAAGGAGAAGACUGCGGGUGCGAGUCCCGUCCGGAACG [C4U A14U C30A U54G A65C] | 0.634 |
| GUUCCGUUGGCGUAAUCGUAACGCGUCUCCCUCCUAAGGAGAAGACUGCGGGUUAGAGUACCGUACGGAACG [G17C C55A C60A] | 0.716 |
| GUUCCGUUGGCGUAAUGGUAACGCGGCUCCCUCUUAAGGAGAAGACUGAGAGUUCGAGUCCCGUACGGUACG [U26G C34U C49A G51A A69U] | ≤ 0.5 |
| GUUCCGUUGGCGUAAUGGUAGCGCGUCUCCCUCCUGAGGAGAAGACUGCGGGAUCGUGUCCCGUUCGGAACG [A21G A36G U53A A57U A65U] | ≤ 0.5 |
| GUUCCGUUGGCGUAAUGGUAACGCGUCUCCCUCCUAAGGAGAAGACUGAGGGUUCGUGUCCCGUACGGACCG [C49A A57U A70C] | 0.518 |
| GUUCCGUUGGCGUAAGGGUAACGCGUCUCCUUCCUAAGGAGAAGACUGCGCGUUCGAGUCCCGUCCGGAACG [U16G C31U G51C A65C] | ≤ 0.5 |
| GUUCCGUUGGCGUAAUGGUUACGCGUCUCCCUCCUAAGGAGAAGACAGCGGGUUCGAGUCCCGUACGGAACG [A20U U47A] | 0.673 |
| GUUCCGUUGGCGAAAUGGUAACGCGUCUCCCUCCUAAGGAGAAGACUGCGGGUUCGAGUCCCGUCCGGAACG [U13A A65C] | 0.79 |
| GUUCCGUUGGGGUAAAGGUAACGCGUCUCCCUCCUAAGGAGAAGACUGCGGGUUCGAGUCCCGUGCGGAACG [C11G U16A A65G] | 0.567 |
| GUUCCGUUGGCGUAAUGGUAACGCGUCUCCCUCAUAAGGAGAAGACUGCGGGUUCGAGUCCCGUACGGAACG [C34A] | 0.71 |
| GUUCCGUUGGCGUAAUGGUAACGCGUCUCCCCCAUAAGGCGAAGACUGCGGGUCCGAGUCCCGUAUGGAACG [U32C C34A A40C U54C C66U] | 0.534 |
| GUUCCGUUGGCGUAAUGGUCACGUGUCUCCCUCCUAAGGGGUAGACUGCACGUUCGAGUCCCGUACGGACCG [A20C C24U A40G A42U G50A G51C A70C] | ≤ 0.5 |
| GUUCCGUUGGCGUAAUGGUAACGCGUGUCCCUCCUAAGGUGAAGACUGCGGGUUCGUGUCCCGUAAGGAACG [C27G A40U A57U C66A] | ≤ 0.5 |
| GUUCCGUUGGCGUAAUGGUAACGCGUCACCCUCCUAAGGAGAAGACUGCGGGUUCGAGUCCCGUACAGAACG [U28A G67A] | 0.628 |
| GUUCUGUUAGCGUAAUGGUAACGCGUCUCCAUCCUAAGGAGAAGACUGCGGGUUCGCGUCCCGUAAGGUACG [C5U G9A C31A A57C C66A A69U] | ≤ 0.5 |
| GUUCCGUUGGCGUAAUGGUAACGCGUCUACGUCCUAAGGAGAAGACUGCGCGUUCGAGUCCGGUACGGAACG [C29A C31G G51C C62G] | ≤ 0.5 |
| GUUCCGUUGGCGUGAUGGUAACGCGUCUCCCUCCUAUGGAGAAGACUGCGGGUUCGAGUCCCGUACGGAACG [A14G A37U] | 0.584 |
